Calls of active or inactive are those of the source. The calls are words filed in the database; no cut-off is given here.
Key:
HeLa [1] = experiment: Induction of [alpha-32P]-UTP-labeled Simian virus 40 late pre-mRNA 3' cleavage at 200 nM treated with 3' cleavage factors from human HeLa cell nuclear extract after 2 hrs by PAGE analysis in presence of protein tyrosine phosphatase; format: cell-based; details: Betapolyomavirus macacae
HeLa [2] = experiment: Induction of [alpha-32P]-UTP-labeled Simian virus 40 late pre-mRNA 3' cleavage at 200 nM treated with 3' cleavage factors from human HeLa cell nuclear extract after 2 hrs by PAGE analysis in presence of calf intestinal alkaline phosphatase; format: cell-based; details: Betapolyomavirus macacae
Protein phosphatase 1D = target: T1, Protein phosphatase 1D (Homo sapiens, UniProt O15297); experiment: Inhibition of N-terminal His-tagged human PPM1D (1 to 420) assessed as phosphoric acid release after 30 mins
T1 sequence (O15297 whole entry): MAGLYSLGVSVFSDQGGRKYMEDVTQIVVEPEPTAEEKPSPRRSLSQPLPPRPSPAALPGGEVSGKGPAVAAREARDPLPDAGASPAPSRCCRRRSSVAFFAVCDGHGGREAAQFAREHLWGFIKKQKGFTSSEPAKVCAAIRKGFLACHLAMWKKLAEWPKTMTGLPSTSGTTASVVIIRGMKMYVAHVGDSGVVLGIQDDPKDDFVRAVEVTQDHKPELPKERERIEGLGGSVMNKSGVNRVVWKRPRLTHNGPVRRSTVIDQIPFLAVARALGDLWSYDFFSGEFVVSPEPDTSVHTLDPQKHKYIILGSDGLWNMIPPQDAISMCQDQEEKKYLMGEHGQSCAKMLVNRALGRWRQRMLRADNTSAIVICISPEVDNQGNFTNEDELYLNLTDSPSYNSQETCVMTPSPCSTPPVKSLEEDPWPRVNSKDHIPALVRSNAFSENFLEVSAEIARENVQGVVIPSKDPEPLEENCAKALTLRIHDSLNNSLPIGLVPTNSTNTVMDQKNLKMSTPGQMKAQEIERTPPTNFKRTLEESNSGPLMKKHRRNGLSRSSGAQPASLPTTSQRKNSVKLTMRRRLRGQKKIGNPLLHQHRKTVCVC

HeLa [3] = experiment: Induction of [alpha-32P]-UTP-labeled Simian virus 40 late pre-mRNA 3' cleavage at 200 nM treated with 3' cleavage factors from human HeLa cell nuclear extract after 2 hrs by PAGE analysis; format: cell-based; details: Betapolyomavirus macacae
Procedure, shortened: (§1)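 Radiolabeled substrate (1–5 nM) derived from the SV40 late poly(A) signal was incubated with DEAE-sepharose CPSF, CstF and CFm fractions from HeLa nuclear extract. Test agent replaced 50 mM creatine phosphate. Reaction mix contained tRNA, 2 mM EDTA, 2 mM 2′-dATP, 2.5% polyvinyl alcohol and 10 mM HEPES pH 7.9, run at 30 °C for 2 h. Products were Proteinase K-digested, extracted, precipitated and resolved by 6% denaturing PAGE.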

HeLa [4] = experiment: Induction of [alpha-32P]-UTP-labeled Simian virus 40 late pre-mRNA 3' cleavage at 1 mM treated with 3' cleavage factors from human HeLa cell nuclear extract after 2 hrs by PAGE analysis; format: cell-based; details: Betapolyomavirus macacae; procedure, shortened: as §1
HeLa [5] = experiment: Induction of [alpha-32P]-UTP-labeled Simian virus 40 late pre-mRNA 3' cleavage treated with 3' cleavage factors from human HeLa cell nuclear extract after 2 hrs by PAGE analysis; format: cell-based; details: Betapolyomavirus macacae
Procedure, shortened: (§2)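 Partially purified HeLa nuclear extract cleavage factors (DEAE fractions CPSF, CstF, CFm; ammonium sulfate-concentrated, dialyzed against 20 mM Na-HEPES pH 7.9 buffer) incubated with radiolabeled SV40 late poly(A) signal substrate (1–5 nM). Reaction mix: tRNA 0.1 mg/mL, 2 mM EDTA, 2 mM 2'-dATP, 2.5% polyvinyl alcohol, 10 mM HEPES pH 7.9, 25 mM ammonium sulfate, activator replacing creatine phosphate. Run 2 h at 30 °C; Proteinase K treatment, 6% denaturing gel.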

HeLa [6] = experiment: Induction of [alpha-32P]-UTP-labeled Simian virus 40 late pre-mRNA 3' cleavage at >= 100 uM treated with 3' cleavage factors from human HeLa cell nuclear extract after 2 hrs by PAGE analysis relative to control; format: cell-based; details: Betapolyomavirus macacae; procedure, shortened: as §1
[7] = Inhibition of ABI2 (unknown origin) at 3 uM relative to control; design: scale not given: the % may be the effect or the level left
[8] = Inhibition of ABI2 (unknown origin)
[9] = Inhibition of ABI1 (unknown origin)
HeLa [10] = experiment: Induction of [alpha-32P]-UTP-labeled Simian virus 40 late pre-mRNA 3' cleavage at 50 mM treated with 3' cleavage factors from human HeLa cell nuclear extract after 2 hrs by PAGE analysis; format: cell-based; details: Betapolyomavirus macacae; procedure, shortened: as §2
HeLa [11] = experiment: Induction of [alpha-32P]-UTP-labeled Simian virus 40 late pre-mRNA 3' cleavage at 25 to 200 uM treated with 3' cleavage factors from human HeLa cell nuclear extract after 2 hrs by PAGE analysis; format: cell-based; details: Betapolyomavirus macacae; procedure, shortened: as §1

Q: What does the source list for CC[C@H](C)[C@@H]1NC(=O)[C@H](Cc2ccc(OP(=O)(O)O)cc2)NC(=O)[C@H](CC(=O)O)NC(=O)[C@H](CCC(=O)O)N[C@H](C(N)=O)CSCC(=O)[C@H](Cc2ccccc2)NC(=O)[C@H](COP(=O)(O)O)NC1=O?
A: Activity (HeLa [1]): Active; Activity (HeLa [2]): inactive; Ki (Protein phosphatase 1D): 150 nM; Activity (HeLa [3]): Active

Q: Which Activity (HeLa [4]) does the source give for CC(=O)N[C@@H](CCCC[N+](C)(C)C)C(=O)N[C@@H](COP(=O)([O-])O)C(=O)O here?
A: Active

Q: With CCNC(=N)NCCC[C@H](N)C(=O)Nc1cccc2ccccc12 as the compound, how does the Activity (HeLa [4]) read?
A: inactive

Q: For C[N+](C)(C)CCOP(=O)(O)O, which Activity (HeLa [4]) is on record?
A: inactive

Q: For CN(C)CCOP(=O)(O)O, which Activity (HeLa [5]) is on record?
A: inactive

Q: Which Activity (HeLa [5]) does the source give for C[N+](C)(C)CCCOP(=O)(O)O here?
A: inactive

Q: Which results are given for CC1=CC(=O)CC(C)(C)[C@@]1(O)/C=C/C(C)=C\C(=O)O [(+)-ABSCISIC ACID]?
A: Activity (HeLa [6]): 10%; Activity [7]: 15%; IC50 [8]: 70 nM; IC50 [9]: 60 nM

Q: With N[C@@H](COP(=O)(O)O)C(=O)O as the compound, how does the Activity (HeLa [4]) read?
A: inactive

Q: With N=C(N)NCCC[C@H](N)C(=O)Nc1cccc2ccccc12 as the compound, how does the Activity (HeLa [4]) read?
A: inactive

Q: With CN(CC(=O)O)C(=N)NP(=O)(O)O as the compound, how does the Activity (HeLa [10]) read?
A: Active

Q: For N=C(N)NCCC[C@H](N)C(=O)Nc1ccc2ccccc2c1, which Activity (HeLa [11]) is on record?
A: Active

Q: For CNCCOP(=O)(O)O, which Activity (HeLa [5]) is on record?
A: inactive

Q: Which Activity (HeLa [11]) does the source give for N=C(N)NCCC[C@@H](C(=O)Nc1ccc2ccccc2c1)N1CCOCC1 here?
A: Active

Q: With N=C(N)NCCC[C@H](N)C(=O)Nc1ccccc1 as the compound, how does the Activity (HeLa [4]) read?
A: inactive

Q: With N=C(N)NCCC[C@H](N)C(=O)Nc1cnc2ccccc2c1 as the compound, how does the Activity (HeLa [4]) read?
A: inactive

Source: ChEMBL document CHEMBL3108742, “Structurally diverse low molecular weight activators of the mammalian pre-mRNA 3' cleavage reaction” (Bioorg Med Chem, 2014)
